HTRA1 inhibitor: HTRA1 serine protease inhibitors, primary screen, biochemical, fluorescence polarization, HTS; Q92743; recombinant HTRA1, FP-rhodamine activity-based probe; inhibition, % at 5.96 µM; actives 0.5% (n = 340,000); in the data active means inhibition above about 36%
PRMT1 inh: PRMT1 methyltransferase inhibitors, primary screen, biochemical, fluorescence polarization | actives 1.3% (n = 370,000) | recombinant PRMT1, activity-based probe fluorescence polarization | inhibition, % at 2.79 µM;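 active means inhibition above about 21% made by adding two undisclosed values, limit read from the data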
rCAG RNA binder: binders of r(CAG) RNA repeats, primary screen, biochemical, fluorescence | r(CAG) RNA repeat, TO-PRO-1 dye displacement fluorescence | inhibition, % at 3 µM | actives 1.3% (n = 370,000) | AID 651821, 2012;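 active means inhibition above the plate cutoff, the mean of all test compounds on that plate plus 3 SD, cut at about 35% in these data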;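 further: higher means more dye released from RNA so lower well fluorescence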
ABHD4 inh: ABHD4 inhibitors, primary screen, biochemical, fluorescence polarization, mouse | (Lyso)-N-acylphosphatidylethanolamine lipase (Mus musculus), Q8VD66 | purified mABHD4, FP-Rh probe fluorescence polarization | inhibition, % at 8.92 µM | actives 0.54% (n = 370,000) | AID 720543, 2013;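 active means inhibition exceeding the mean over every tested compound plus 3 SD, cut at about 30% in these data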
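Test system: mABHD4 protein | Buffer or medium: HEPES pH 7.0 buffer, 150 mM NaCl, 0.01% Pluronic F-127 | Probe or stimulus: FP-Rh fluorescent activity-based probe, added after compound pre-incubation | Timing: Pre-incubation 45 min, probe exposure 60 min, at 25 °C | Technique: Fluorescence polarization, excitation 525 nm, emission 598 nm, BODIPY TMR filters | Repeats: Single well per compound (singlicate)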
TCR CD3 inh: inhibitors of human TCR-CD3 interaction, primary screen, biochemical, fluorescence, TAMRA-labeled TCR probe; inhibition, % at 9.4 µM; AID 651800, 2012; actives 0.37% (n = 360,000); T-cell receptor (TCR); in the data active means inhibition above about 19%;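 further: recombinant mutant TCR 2C K166C tagged with TAMRA read by polarization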
SIAE inh: human SIAE inhibitors, primary screen, biochemical, fluorescence polarization, FP-Rh probe, 1536-well HTS. SIAE FP-Rh probe binding. Sialate O-acetylesterase (Homo sapiens), Q9HAT2. inhibition, % at 9.66 µM. AID 1053197, 2014. actives 0.69% (n = 370,000);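 active means inhibition above a cutoff: mean of compounds within the control limits plus 3 SD of those, cut at about 17% in these data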
Target sequence (Q9HAT2 whole entry, looked up): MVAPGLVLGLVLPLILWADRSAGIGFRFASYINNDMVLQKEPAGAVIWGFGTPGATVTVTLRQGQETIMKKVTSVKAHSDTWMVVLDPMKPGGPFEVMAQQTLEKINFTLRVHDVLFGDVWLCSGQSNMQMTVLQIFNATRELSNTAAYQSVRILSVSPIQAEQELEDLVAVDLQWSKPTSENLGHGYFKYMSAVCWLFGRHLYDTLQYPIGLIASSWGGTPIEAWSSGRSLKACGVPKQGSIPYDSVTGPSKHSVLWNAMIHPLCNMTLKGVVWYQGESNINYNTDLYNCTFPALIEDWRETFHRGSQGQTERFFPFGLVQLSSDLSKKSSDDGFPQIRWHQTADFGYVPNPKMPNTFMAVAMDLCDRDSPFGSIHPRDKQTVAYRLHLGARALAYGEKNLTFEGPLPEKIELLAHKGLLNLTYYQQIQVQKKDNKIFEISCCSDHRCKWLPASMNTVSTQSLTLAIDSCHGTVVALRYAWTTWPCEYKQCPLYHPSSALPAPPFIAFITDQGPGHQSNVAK
rCAG bind conf: small molecules binding CAG repeat RNA – biochemical, fluorescence, confirmation; shares compounds with rCAG RNA binder; r(CAG) RNA repeat, TO-PRO-1 dye displacement fluorescence; inhibition, % at 3 µM; actives 70% (n = 4,300);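 active means inhibition above a per-plate cutoff, the mean inhibition of sample wells plus 3 SD, cut at about 35% in these data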;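 further: loss of TO-PRO-1 fluorescence as compound displaces dye from 1x1 AA loop RNA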
DNA CAG counter: displacement of TO-PRO-1 from CAG DNA duplex, counter-screen for rCAG RNA repeat binder project, biochemical, fluorescence, TO-PRO-1 dye, d(CAG) DNA oligo | shares compounds with rCAG RNA binder | d(CAG) DNA oligo TO-PRO-1 dye displacement | inhibition, % at 3 µM | actives 94% (n = 4,300) | AID 652068, 2013;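 active means inhibition above its plate's cutoff, the mean test-well inhibition plus 3 SD, cut at about 4.8% in these data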;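 further: hits displace the dye from DNA and so lower well fluorescence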
A number is an active result. Shown are actives, neighbours in structure and some others; about 3.5% of the full set was active somewhere.

Screening Cc1cc(C)nc(SC2CC(=O)N(c3ccc(C)c(C)c3)C2=O)n1 (stereo unspecified) returned HTRA1 inhibitor inactive, PRMT1 inh inactive, rCAG RNA binder inactive, ABHD4 inh inactive, TCR CD3 inh inactive and SIAE inh inactive.
Screening O=C(O)c1ccccc1-c1ccccc1C(=O)Nc1ccc2c(c1)C(=O)c1ccccc1-2 returned HTRA1 inhibitor inactive, PRMT1 inh inactive, rCAG RNA binder 60, ABHD4 inh inactive, TCR CD3 inh inactive, SIAE inh inactive, rCAG bind conf 68 and DNA CAG counter 26.
Screening COC(=O)[C@H](CC(C)C)N1Cc2nnn(Cc3ccccc3)c2-c2cc(F)ccc2S1(=O)=O returned PRMT1 inh inactive, rCAG RNA binder inactive, ABHD4 inh inactive and SIAE inh inactive.
`CCOc1ccc(CCNC(=O)C2CCCCC2)cc1OCC` gave PRMT1 inh inactive, ABHD4 inh inactive and SIAE inh inactive.
CCOc1cc(CCNC(=O)c2cc3sccc3n2CC)ccc1OC was read as PRMT1 inh inactive, rCAG RNA binder inactive, ABHD4 inh inactive and SIAE inh inactive.
CC(=O)Nc1nc(-c2ccccc2)cc(-c2ccco2)c1C#N was read as HTRA1 inhibitor inactive, PRMT1 inh inactive, rCAG RNA binder inactive, ABHD4 inh inactive, TCR CD3 inh inactive and SIAE inh inactive.
For C[C@H]1COc2cc(Br)ccc2S(=O)(=O)N1Cc1cn(Cc2ccc(F)cc2)nn1 the results were PRMT1 inh inactive, rCAG RNA binder inactive, ABHD4 inh inactive and SIAE inh inactive.
Screening COc1ccc(-c2csc(Nc3ccc(S(=O)(=O)Nc4cc(C)on4)cc3)n2)cc1 returned HTRA1 inhibitor inactive, PRMT1 inh inactive, rCAG RNA binder 73, ABHD4 inh inactive, TCR CD3 inh inactive, SIAE inh inactive, rCAG bind conf 72 and DNA CAG counter 36.
Cc1ccc(S(=O)(=O)N2[C@@H](c3ccc(C#N)cc3)C(C(=O)O)=C[C@H]2CC2CCCC2)cc1 was read as HTRA1 inhibitor inactive, PRMT1 inh inactive, rCAG RNA binder 69, ABHD4 inh inactive, TCR CD3 inh inactive, SIAE inh inactive, rCAG bind conf 59 and DNA CAG counter 25.
For CCCCCCCCNS(=O)(=O)CC1NCc2ccc(C)cc21 (stereo unspecified) the results were PRMT1 inh inactive, rCAG RNA binder inactive, ABHD4 inh inactive and SIAE inh inactive.
For CCOC(=O)C1=C(O)/C(=C/c2ccc(OCC(=O)O)c(OCC)c2)SC1=Nc1ccc(C)cc1 the results were HTRA1 inhibitor inactive, PRMT1 inh inactive, rCAG RNA binder 45, ABHD4 inh inactive, TCR CD3 inh inactive, SIAE inh inactive, rCAG bind conf 68 and DNA CAG counter 25.
Screening N#C/C(=C\c1ccc(C(=O)O)cc1)S(=O)(=O)c1cc(Br)ccc1Br returned HTRA1 inhibitor inactive, PRMT1 inh inactive, rCAG RNA binder 55, ABHD4 inh inactive, TCR CD3 inh inactive, SIAE inh inactive, rCAG bind conf inactive and DNA CAG counter inactive.
For CCN(CC)C(=O)CSc1nnc(-c2ccc(C(C)(C)C)cc2)n1-c1ccc(Cl)cc1 the results were PRMT1 inh inactive, rCAG RNA binder inactive, ABHD4 inh inactive and SIAE inh inactive.
`COc1cccc2c1[C@H](/C=C/c1ccccc1)[C@@H]([C@H](O)CO)OC2` gave PRMT1 inh inactive, rCAG RNA binder inactive, ABHD4 inh inactive and SIAE inh inactive.
`O=C1NC(=O)/C(=C/c2ccccc2OCc2ccccc2)S1` gave HTRA1 inhibitor inactive, PRMT1 inh inactive, rCAG RNA binder 67, ABHD4 inh inactive, TCR CD3 inh inactive, SIAE inh inactive, rCAG bind conf 60 and DNA CAG counter 16.
For O=C(Nc1ccc(Oc2ccccc2)cc1)C1CCCN1S(=O)(=O)c1cccc2cccnc12 (stereo unspecified) the results were PRMT1 inh inactive, rCAG RNA binder inactive, ABHD4 inh inactive and SIAE inh inactive.
`CC1(C(=O)NS(=O)(=O)c2cccc(OC(F)F)c2)CCN1C(=O)CC(c1ccccc1)c1ccccc1` (stereo unspecified) gave PRMT1 inh inactive, rCAG RNA binder 51.7, ABHD4 inh inactive, TCR CD3 inh inactive, SIAE inh inactive, rCAG bind conf 45.8 and DNA CAG counter 13.8.
For Cc1nn(Cc2ccc(C(=O)Nc3nc4c(C)cccc4s3)o2)c(C)c1Br the results were HTRA1 inhibitor inactive, PRMT1 inh inactive, rCAG RNA binder inactive, ABHD4 inh inactive, TCR CD3 inh inactive and SIAE inh inactive.
`COc1ccc(OC)c(/C=C2\Oc3cc(OCC(=O)N4CC(O)C[C@H]4C(=O)O)ccc3C2=O)c1` (stereo partly specified) gave HTRA1 inhibitor inactive, PRMT1 inh inactive, rCAG RNA binder 41.6, ABHD4 inh inactive, TCR CD3 inh inactive, SIAE inh inactive, rCAG bind conf inactive and DNA CAG counter 5.9.
For CCOC(=O)CC1=NN(c2ccccc2)C(=O)C1 the results were HTRA1 inhibitor inactive, PRMT1 inh inactive, rCAG RNA binder 38, ABHD4 inh inactive, TCR CD3 inh inactive, SIAE inh inactive, rCAG bind conf inactive and DNA CAG counter 5.0.
COc1ccc(CN2C[C@]3(C=C(C)Cn4c(=O)n(-c5ccccc5)c(=O)n43)N=C2NC(=O)c2ccccc2)c(OC)c1 was read as PRMT1 inh inactive, rCAG RNA binder 42, ABHD4 inh inactive, SIAE inh inactive, rCAG bind conf 43 and DNA CAG counter 18.
Screening CCOC(=O)COc1ccc(Br)cc1/C=C\c1[nH]c(=O)[nH]c(=O)c1[N+](=O)[O-] returned HTRA1 inhibitor inactive, PRMT1 inh inactive, rCAG RNA binder 84, ABHD4 inh inactive, TCR CD3 inh inactive, SIAE inh inactive, rCAG bind conf 43 and DNA CAG counter 10.
O=C(NNC(=O)C1CC1)c1cc(Br)c(Br)s1 was read as HTRA1 inhibitor inactive, PRMT1 inh inactive, rCAG RNA binder 36, ABHD4 inh inactive, TCR CD3 inh inactive, SIAE inh inactive, rCAG bind conf 37 and DNA CAG counter 13.
